The source of these data is ChEMBL document CHEMBL1154403, “Serotypes, Clones, and Mechanisms of Resistance of Erythromycin-Resistant Streptococcus pneumoniae Isolates Collected in Spain” (2007).

A word on the MIC: it is the lowest concentration found to suppress growth. Lower therefore signals greater potency. As a reminder, the MIC50 is the lowest concentration that inhibits either 50% of growth or 50% of the strains tested, depending on the study. One may read the MIC90 as an inhibitory concentration at the 90% level, which refers to growth in some studies and to a panel of isolates in others. High values mean weaker potency, low ones greater potency.

What all share (format): functional
The test system of experiment [1] is Streptococcus pneumoniae. The experiment can be described thus: Antibacterial activity against erythromycin-resistant Streptococcus pneumoniae assessed as percent resistant isolates by microdilution method. An outline of the steps:
(§1)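 Broth microdilution MICs per CLSI on all 125 erythromycin-resistant pneumococcal isolates, using Mueller-Hinton broth with 2 to 5% lysed horse blood in prepared panels. Example ranges: erythromycin 0.25 to 32 μg/ml, clindamycin 0.25 to 0.5 μg/ml, penicillin 0.03 to 8 μg/ml, telithromycin 0.015 to 32 μg/ml (separate panel). Quality control strain: S. pneumoniae ATCC 49619.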
A general note: In broth dilution the organism is exposed to a series of concentrations in liquid medium.

Experiment [2] concerns Streptococcus pneumoniae. The experiment can be described thus: Antibacterial activity against erythromycin-resistant Streptococcus pneumoniae by microdilution method. The method in brief:
as §1

Experiment [3] relates to Streptococcus pneumoniae. The experiment in a line: Antibacterial activity against erythromycin-resistant Streptococcus pneumoniae assessed as percent sensitive isolates by CLSI breakpoint method.
Experiment [4] deals with Streptococcus pneumoniae. The experiment in a line: Antibacterial activity against erythromycin-resistant Streptococcus pneumoniae assessed as percent resistant isolates by CLSI breakpoint method.
For experiment [5], the system named is Streptococcus pneumoniae. The experiment in a line: Antibacterial activity against constitutive macrolide-lincosamide-streptogramin B-resistant Streptococcus pneumoniae isolates by double-disk diffusion method. The method in brief:
(§2)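 Macrolide resistance phenotype assigned by double-disk diffusion with erythromycin (15 μg) and clindamycin (2 μg) disks placed 12 mm apart, edge to edge. After incubation, a flattened clindamycin zone next to the erythromycin disk (D zone) marked inducible resistance. A conserved clindamycin zone marked the M phenotype.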

The subject of experiment [6] is Streptococcus pneumoniae. The experiment can be described thus: Antibacterial activity against macrolide-resistant Streptococcus pneumoniae isolates by double-disk diffusion method. The method in brief: as §2
Background: A growth-free zone around the sample is the usual read-out of agar diffusion tests.

For experiment [7], the system named is Streptococcus pneumoniae. The experiment in a line: Antibacterial activity against inducible macrolide-lincosamide-streptogramin B-resistant Streptococcus pneumoniae isolates by double-disk diffusion method. An outline of the steps: as §2
The test system of experiment [8] is Streptococcus pneumoniae. The experiment can be described thus: Antibacterial activity Streptococcus pneumoniae expressing erm(B) and/or mef genes at 0.25 ug/ml by broth microdilution method. The method in brief: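 Clinical erythromycin-resistant pneumococcal isolates identified by bile solubility and optochin susceptibility. MICs were determined by CLSI broth microdilution in Mueller-Hinton broth with 2 to 5% lysed horse blood, using commercial prepared panels; telithromycin was tested on a separate panel across 0.015 to 32 μg/ml. S. pneumoniae ATCC 49619 served as quality control.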

Experiment [9] has as its system Streptococcus pneumoniae. The experiment in a line: Antibacterial activity against inducible macrolide-lincosamide-streptogramin B-resistant Streptococcus pneumoniae expressing erm(B) and tet(M) genes assessed as percent resistant isolates by broth microdilution method. An outline of the steps: as §1

In brackets after ≈: the same amount, converted by molar mass. Bounds are passed on as bounds.

Turning to `CC[C@H]1OC(=O)[C@H](C)[C@@H](O[C@H]2C[C@@](C)(OC)[C@@H](O)[C@H](C)O2)[C@H](C)[C@@H](O[C@@H]2O[C@H](C)C[C@H](N(C)C)[C@H]2O)[C@](C)(O)C[C@@H](C)CN(C)[C@H](C)[C@@H](O)[C@]1(C)O` [AZITHROMYCIN], the Activity with Streptococcus pneumoniae [1] is on record as 100%. In the experiment with Streptococcus pneumoniae [2], the MIC was over 4 µg/mL, the MIC50 was over 4 µg/mL and the MIC90 is over 4 µg/mL. Also, in the experiment with Streptococcus pneumoniae [3], the Activity entry is recorded as “<=0.5 ug ml-1”. Also, in the experiment with Streptococcus pneumoniae [4], the “CLSI resistance breakpoint (MIC)” value was “>=2 ug ml-1”.
For the molecule `CO/N=C(\C(=O)N[C@@H]1C(=O)N2C(C(=O)O)=C(COC(C)=O)CS[C@H]12)c1csc(N)n1` [CEFOTAXIME], in the experiment with Streptococcus pneumoniae [1], the Activity is 0.8%. Also, in the experiment on Streptococcus pneumoniae [2], the MIC was at most 0.06 µg/mL, the MIC50 was determined as 0.25 µg/mL (≈ 0.549 µM) and the MIC90 stood at 0.5 µg/mL (≈ 1.1 µM). Also, the Activity entry with Streptococcus pneumoniae [3] is “<=1 ug ml-1”. In the experiment with Streptococcus pneumoniae [4], the “CLSI resistance breakpoint (MIC)” value is recorded as “>=4 ug ml-1”.
`O=C(N[C@H](CO)[C@H](O)c1ccc([N+](=O)[O-])cc1)C(Cl)Cl` [CHLORAMPHENICOL]: the Activity in the experiment with Streptococcus pneumoniae [1] is reported as 34.4%. Besides, in the experiment with Streptococcus pneumoniae [2], the MIC was over 8 µg/mL, the MIC50 amounted to 2 µg/mL (≈ 6.19 µM) and the MIC90 is over 8 µg/mL. In addition, in the experiment on Streptococcus pneumoniae [3], the Activity entry was “<=4 ug ml-1”. Also, in the experiment with Streptococcus pneumoniae [4], the “CLSI resistance breakpoint (MIC)” value is “>=8 ug ml-1”.
With `CCC[C@@H]1C[C@@H](C(=O)N[C@@H]([C@H]2O[C@H](SC)[C@H](O)[C@@H](O)[C@H]2O)[C@H](C)Cl)N(C)C1` [CLINDAMYCIN], the MIC in the experiment on Streptococcus pneumoniae [5] is over 0.5 µg/mL; in the experiment with Streptococcus pneumoniae [6] it was at most 0.25 µg/mL; in the experiment with Streptococcus pneumoniae [7], over 0.5 µg/mL; in the experiment on Streptococcus pneumoniae [2], over 0.5 µg/mL. The Activity is recorded as 87.2% in the experiment with Streptococcus pneumoniae [1] and “<=0.25 ug ml-1” with Streptococcus pneumoniae [3]. Also, the MIC50 against Streptococcus pneumoniae [2] was over 0.5 µg/mL. In the experiment on Streptococcus pneumoniae [2], the MIC90 was over 0.5 µg/mL. For the same molecule, the “CLSI resistance breakpoint (MIC)” value in the experiment on Streptococcus pneumoniae [4] is reported as “>=1 ug ml-1”.
Turning to `CC[C@H]1OC(=O)[C@H](C)[C@@H](O[C@H]2C[C@@](C)(OC)[C@@H](O)[C@H](C)O2)[C@H](C)[C@@H](O[C@@H]2O[C@H](C)C[C@H](N(C)C)[C@H]2O)[C@](C)(O)C[C@@H](C)C(=O)[C@H](C)[C@@H](O)[C@]1(C)O` [ERYTHROMYCIN], the MIC with Streptococcus pneumoniae [5] is over 32 µg/mL; against Streptococcus pneumoniae [6] it was 2 µg/mL (≈ 2.73 µM); against Streptococcus pneumoniae [7], at least 4 µg/mL. Moreover, the Activity with Streptococcus pneumoniae [1] was 100%; in the experiment with Streptococcus pneumoniae [3], “<=0.25 ug ml-1”. For the same molecule, the MIC50 in the experiment on Streptococcus pneumoniae [2] is over 32 µg/mL. Besides, the MIC90 in the experiment with Streptococcus pneumoniae [2] is over 32 µg/mL. Further, the “CLSI resistance breakpoint (MIC)” value with Streptococcus pneumoniae [4] was “>=1 ug ml-1”.
For `CO[C@@H]1[C@@H](O[C@@H]2O[C@H](C)[C@@H](O[C@H]3C[C@@](C)(O)[C@@H](OC(=O)CC(C)C)[C@H](C)O3)[C@H](N(C)C)[C@H]2O)[C@@H](CC=O)C[C@@H](C)[C@@H](O)/C=C/C=C/C[C@@H](C)OC(=O)C[C@H]1OC(C)=O` [JOSAMYCIN], the MIC with Streptococcus pneumoniae [5] was over 2 µg/mL; against Streptococcus pneumoniae [6] it was at most 0.5 µg/mL; against Streptococcus pneumoniae [7], over 2 µg/mL; against Streptococcus pneumoniae [2] it was over 2 µg/mL. The Activity in the experiment on Streptococcus pneumoniae [1] is on record as 87.2%; in the experiment with Streptococcus pneumoniae [3] it was “<=1 ug ml-1”. This molecule came in with an MIC50 against Streptococcus pneumoniae [2] of over 2 µg/mL. Further, the MIC90 against Streptococcus pneumoniae [2] was over 2 µg/mL. For the same molecule, the “CLSI resistance breakpoint (MIC)” value with Streptococcus pneumoniae [4] was “>=4 ug ml-1”.
Consider `C[C@H]1COc2c(N3CCN(C)CC3)c(F)cc3c(=O)c(C(=O)O)cn1c23.C[C@H]1COc2c(N3CCN(C)CC3)c(F)cc3c(=O)c(C(=O)O)cn1c23.O` [LEVOFLOXACIN], for which the Activity with Streptococcus pneumoniae [1] was determined as 4%. Also, in the experiment on Streptococcus pneumoniae [2], the MIC was over 4 µg/mL, the MIC50 was 1 µg/mL and the MIC90 came out at 1 µg/mL. Further, the Activity result in the experiment on Streptococcus pneumoniae [3] is reported as “<=2 ug ml-1”. For the same molecule, in the experiment on Streptococcus pneumoniae [4], the “CLSI resistance breakpoint (MIC)” value was “>=8 ug ml-1”.
As to `COc1c(N2C[C@@H]3CCCN[C@@H]3C2)c(F)cc2c(=O)c(C(=O)O)cn(C3CC3)c12` [MOXIFLOXACIN], in the experiment on Streptococcus pneumoniae [1], the Activity was 2.4%. In the experiment with Streptococcus pneumoniae [2], this molecule yielded a minimum inhibitory concentration (MIC) of over 1 µg/mL, an MIC50 of at most 0.25 µg/mL and an MIC90 of at most 0.25 µg/mL.
Take `CC[C@H]1OC(=O)[C@H](C)C(=O)[C@H](C)[C@@H](O[C@@H]2O[C@H](C)C[C@H](N(C)C)[C@H]2O)[C@](C)(OC)C[C@@H](C)C(=O)[C@H](C)[C@H]2N(CCCCn3cnc(-c4cccnc4)c3)C(=O)O[C@]12C` [TELITHROMYCIN]: the Activity is on record as 90% in the experiment with Streptococcus pneumoniae [8], 0% in the experiment with Streptococcus pneumoniae [1] and “<=1 ug ml-1” in the experiment with Streptococcus pneumoniae [3]. In addition, the MIC in the experiment on Streptococcus pneumoniae [2] came to 0.03 µg/mL (≈ 0.0369 µM). Also, the MIC50 against Streptococcus pneumoniae [2] amounted to 0.03 µg/mL (≈ 0.0369 µM). This molecule came in with an MIC90 in the experiment with Streptococcus pneumoniae [2] of 0.25 µg/mL (≈ 0.308 µM). The “CLSI resistance breakpoint (MIC)” value in the experiment on Streptococcus pneumoniae [4] was “>=4 ug ml-1”.
With `CN(C)[C@@H]1C(O)=C(C(N)=O)C(=O)[C@@]2(O)C(O)=C3C(=O)c4c(O)cccc4[C@@](C)(O)[C@H]3C[C@@H]12` [TETRACYCLINE], the Activity in the experiment with Streptococcus pneumoniae [9] is given as 90%; in the experiment on Streptococcus pneumoniae [1], 77.6%; in the experiment on Streptococcus pneumoniae [3], “<=2 ug ml-1”. For the same molecule, the MIC in the experiment with Streptococcus pneumoniae [2] was over 4 µg/mL. In addition, in the experiment with Streptococcus pneumoniae [2], the MIC50 was over 4 µg/mL. This molecule also gave an MIC90 with Streptococcus pneumoniae [2] of over 4 µg/mL. Moreover, the “CLSI resistance breakpoint (MIC)” value in the experiment on Streptococcus pneumoniae [4] was “>=8 ug ml-1”.
With `CN[C@H](CC(C)C)C(=O)N[C@H]1C(=O)N[C@@H](CC(N)=O)C(=O)N[C@H]2C(=O)N[C@H]3C(=O)N[C@H](C(=O)N[C@H](C(=O)O)c4cc(O)cc(O)c4-c4cc3ccc4O)[C@H](O)c3ccc(c(Cl)c3)Oc3cc2cc(c3O[C@@H]2O[C@H](CO)[C@@H](O)[C@H](O)[C@H]2O[C@H]2C[C@](C)(N)[C@H](O)[C@H](C)O2)Oc2ccc(cc2Cl)[C@H]1O` [VANCOMYCIN], the Activity in the experiment with Streptococcus pneumoniae [1] is on record as 0%. In the experiment on Streptococcus pneumoniae [2], the MIC is 1 µg/mL (≈ 0.69 µM), the MIC50 was at most 0.25 µg/mL and the MIC90 is 1 µg/mL (≈ 0.69 µM). In addition, the Activity entry with Streptococcus pneumoniae [3] is “<=1 ug ml-1”.
